Activity and inhibition data for four molecules are collected here from ChEMBL document CHEMBL2440049, “A structurally simplified analogue of geldanamycin exhibits neuroprotective activity” (ACS Med Chem Lett, 2013).

Active and inactive are the calls of the source. The rule behind the calls is not given here.

Data set [1] in a line: Cytotoxicity against DEM-stimulated human Friedreich's ataxia lymphocytes assessed as effect on intracellular glutathione concentration at 1 to 10 uM. The data set is classed as cell-based.
In data set [2] the target is Amyloid-beta precursor protein (Homo sapiens) (UniProt P05067). Nature of the data set: Neuroprotective activity in differentiated human SH-SY5Y cells assessed as decrease in amyloid beta (1 to 42)-induced neurotoxicity incubated overnight prior to amyloid beta (1 to 42)-stimulation measured after 48 hrs by WST-1 assay. It counts as functional, cell-based.
Sequence of Amyloid-beta precursor protein (Homo sapiens) (P05067 whole entry): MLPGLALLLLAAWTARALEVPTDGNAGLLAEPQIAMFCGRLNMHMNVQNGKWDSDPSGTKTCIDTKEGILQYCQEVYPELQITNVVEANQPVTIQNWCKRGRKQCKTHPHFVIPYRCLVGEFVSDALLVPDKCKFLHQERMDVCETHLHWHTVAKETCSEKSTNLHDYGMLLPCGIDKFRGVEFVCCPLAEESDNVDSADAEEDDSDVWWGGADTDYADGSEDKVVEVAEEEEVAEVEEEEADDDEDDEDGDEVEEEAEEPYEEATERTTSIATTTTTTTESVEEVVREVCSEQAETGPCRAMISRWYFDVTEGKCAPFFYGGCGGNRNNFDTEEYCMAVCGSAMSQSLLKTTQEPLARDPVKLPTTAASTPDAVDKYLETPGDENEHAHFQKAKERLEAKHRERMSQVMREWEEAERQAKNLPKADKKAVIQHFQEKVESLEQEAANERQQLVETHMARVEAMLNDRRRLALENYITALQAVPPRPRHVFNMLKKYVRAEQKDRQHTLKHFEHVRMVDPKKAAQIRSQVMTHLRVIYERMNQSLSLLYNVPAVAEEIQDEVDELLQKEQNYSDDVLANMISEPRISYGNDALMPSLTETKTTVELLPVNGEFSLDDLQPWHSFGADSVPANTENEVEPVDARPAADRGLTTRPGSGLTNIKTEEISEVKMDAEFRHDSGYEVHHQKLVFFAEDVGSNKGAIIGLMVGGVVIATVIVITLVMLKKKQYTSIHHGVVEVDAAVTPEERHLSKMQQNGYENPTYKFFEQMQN
The nature of data set [3]: Cytoprotective activity in human Friedreich's ataxia lymphocytes assessed as reduction in DEM-induced oxidative stress at 0.1 uM preincubated for 16 hrs prior to DEM-stimulation measured after 6 hrs by trypan blue exclusion assay relative to untreated control. It counts as functional. More on the design: scale not given: the % may be the effect or the level left. The method, boiled down:
(§1)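 FRDA lymphocytes treated with compound at 0.1–5 μM, then oxidatively stressed with diethyl maleate to deplete glutathione. Viability set to 100% for untreated cells. Mean ± SEM of three independent experiments run in duplicate.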

Data set [4] in a line: Cytoprotective activity in human Friedreich's ataxia lymphocytes assessed as reduction in DEM-induced oxidative stress at 0.5 uM preincubated for 16 hrs prior to DEM-stimulation measured after 6 hrs by trypan blue exclusion assay relative to untreated control. It counts as functional. Also noted: scale not given: the % may be the effect or the level left. The procedure, abridged:
as §1

Data set [5] is filed under the species Homo sapiens. Description: Cytoprotective activity in DEM-stimulated human Friedreich's ataxia lymphocytes assessed as cells with intact mitochondrial membrane potential at 5 uM preincubated for 16 hrs prior to DEM-stimulation measured after 140 mins by TMRM dye-based flow cytometric analysis (reference value: 92%). The data set is classed as functional.
Data set [6] deals with Heat shock protein HSP 90-beta (Homo sapiens) (UniProt P08238). Nature of the data set: Inhibition of HSP90 in human BT474 cells expressing HER2 assessed as HER2 protein degradation at 0.5 to 25 uM after 24 hrs by chemiluminescence assay. It counts as cell-based. Particulars: BT-474.
Sequence of Heat shock protein HSP 90-beta (Homo sapiens) (P08238 whole entry): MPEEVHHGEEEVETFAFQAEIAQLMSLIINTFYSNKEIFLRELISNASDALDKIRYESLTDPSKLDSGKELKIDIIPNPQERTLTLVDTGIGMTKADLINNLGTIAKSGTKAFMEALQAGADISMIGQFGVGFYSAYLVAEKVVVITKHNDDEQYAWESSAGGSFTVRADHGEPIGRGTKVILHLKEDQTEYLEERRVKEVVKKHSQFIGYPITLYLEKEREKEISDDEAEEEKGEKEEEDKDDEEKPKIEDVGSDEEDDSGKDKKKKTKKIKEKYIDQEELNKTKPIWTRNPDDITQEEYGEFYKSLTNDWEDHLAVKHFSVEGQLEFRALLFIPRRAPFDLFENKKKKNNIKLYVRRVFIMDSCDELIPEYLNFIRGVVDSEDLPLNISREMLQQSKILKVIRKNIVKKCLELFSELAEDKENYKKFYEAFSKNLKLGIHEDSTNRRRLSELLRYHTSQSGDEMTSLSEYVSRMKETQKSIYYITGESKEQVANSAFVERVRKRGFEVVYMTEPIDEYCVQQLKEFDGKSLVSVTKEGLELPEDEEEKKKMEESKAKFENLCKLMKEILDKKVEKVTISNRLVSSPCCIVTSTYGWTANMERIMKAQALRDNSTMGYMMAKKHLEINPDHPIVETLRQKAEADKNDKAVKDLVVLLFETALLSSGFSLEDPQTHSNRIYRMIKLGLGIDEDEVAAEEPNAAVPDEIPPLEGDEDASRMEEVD
Data set [7] deals with BT-474. Description: Cytotoxicity against human BT474 cells at 5 to 20 uM after 48 hrs by WST-1 assay. It counts as cell-based. As to conditions: bt-474, 48 h.
For data set [8], the species on record is Homo sapiens. Nature of the data set: Antioxidant activity in human Friedreich's ataxia lymphocytes assessed as suppression of DEM-induced lipid peroxidation at 10 uM after overnight incubation by flow cytometric analysis relative to untreated control. The data set is classed as functional. The procedure, abridged: (§2)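 FRDA lymphocytes treated with compound at 1, 5 or 10 μM, then stressed with DEM. Lipid peroxidation probed with C11-BODIPY581/591; oxidized green fluorescence, median intensity, measured by flow cytometry and compared with untreated control. Results given as % scavenging activity; mean ± SEM, n = 3.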

For data set [9], the species on record is Homo sapiens. Description: Cytoprotective activity in BSO-stimulated human Friedreich's ataxia fibroblasts assessed as preservation of mitochondrial membrane potential at 5 uM after 12 hrs by JC-1 dye-based Zeiss fluorescent microscopic analysis.
Data set [10] is filed under the species Homo sapiens. Description: Cytoprotective activity in human Friedreich's ataxia lymphocytes assessed as reduction in DEM-induced oxidative stress preincubated for 16 hrs prior to DEM-stimulation measured after 6 hrs by trypan blue exclusion assay. The data set is classed as functional. The method, boiled down:
as §1

The species entered for data set [11] is Homo sapiens. Description: Antioxidant activity in human Friedreich's ataxia lymphocytes assessed as suppression of DEM-induced lipid peroxidation at 5 uM after overnight incubation by flow cytometric analysis relative to untreated control. It counts as functional. The procedure, abridged:
as §2

Data set [12] in a line: Cytoprotective activity in human Friedreich's ataxia lymphocytes assessed as reduction in DEM-induced oxidative stress at 5 uM preincubated for 16 hrs prior to DEM-stimulation measured after 6 hrs by trypan blue exclusion assay relative to untreated control. It counts as functional. Also noted: scale not given: the % may be the effect or the level left. The method, boiled down:
as §1

For data set [13], the species on record is Homo sapiens. Nature of the data set: Antioxidant activity in human Friedreich's ataxia lymphocytes assessed as suppression of DEM-induced ROS production preincubated for 16 hrs prior to DEM-stimulation measured after 80 mins by flow cytometric analysis. It counts as functional. The procedure, abridged: (§3)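 FRDA lymphocytes pretreated 16 h with compound (5 and 10 μM), then 5 mM diethyl maleate for 80 min to deplete glutathione. Cells washed, resuspended in PBS with 20 mM glucose, loaded with 10 μM DCFH-DA for 20 min. DCF fluorescence read by flow cytometry, 488 nm excitation, 530 ± 15 nm emission, 10,000 events. Expressed as % ROS scavenging; mean ± SEM, n = 3.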

Data set [14] can be described thus: Cytotoxicity against human Friedreich's ataxia lymphocytes at 5 to 20 uM after 48 hrs by WST-1 assay.
For data set [15], the species on record is Homo sapiens. Description: Antioxidant activity in human Friedreich's ataxia lymphocytes assessed as suppression of DEM-induced lipid peroxidation after overnight incubation by flow cytometric analysis. The data set is classed as functional. The procedure, abridged:
as §2

Data set [16] can be described thus: Cytoprotective activity in human Friedreich's ataxia lymphocytes assessed as reduction in DEM-induced oxidative stress at 2.5 uM preincubated for 16 hrs prior to DEM-stimulation measured after 6 hrs by trypan blue exclusion assay relative to untreated control. More on the design: scale not given: the % may be the effect or the level left. The data set is classed as functional. The method, boiled down:
as §1

For data set [17], the species on record is Homo sapiens. Description: Antioxidant activity in human Friedreich's ataxia lymphocytes assessed as suppression of DEM-induced lipid peroxidation at 1 uM after overnight incubation by flow cytometric analysis relative to untreated control. It counts as functional. The method, boiled down: as §2
The target in data set [18] is Heat shock protein HSP 90-beta (Homo sapiens) (UniProt P08238). Nature of the data set: Inhibition of HSP90 in human BT474 cells expressing HER2 assessed as increase in HSP90 protein level at 0.5 to 5 uM after 24 hrs by chemiluminescence assay. It counts as cell-based. As to conditions: BT-474.
In data set [19] the test system is BT-474. Nature of the data set: Cytotoxicity against human BT474 cells at 0.05 to 0.25 uM after 48 hrs by WST-1 assay. It counts as cell-based. As to conditions: bt-474, 48 h.
The nature of data set [20]: Cytotoxicity against human Friedreich's ataxia lymphocytes at 0.05 to 0.25 uM after 48 hrs by WST-1 assay.
For data set [21], the species on record is Homo sapiens. Description: Antioxidant activity in human Friedreich's ataxia lymphocytes assessed as suppression of DEM-induced ROS production at 5 to 10 uM preincubated for 16 hrs prior to DEM-stimulation measured after 80 mins by flow cytometric analysis. It counts as functional. The method, boiled down: as §3

For the molecule `COC1=C2CCCCCCCCCCCCCCCNC(=CC1=O)C2=O`, the Activity entry is “Non-toxic” in data set [1]; “Dose-dependent effect” in data set [2]; 36% in data set [3]; 69% in [4]; 80% in the data set listed under Homo sapiens [5]; “Non-toxic” in the data set on BT-474 [7]. Further, the Activity in the data set filed under Homo sapiens [8] was 83%; in the data set filed under Homo sapiens [10], “Dose-dependent effect”; in the data set filed under Homo sapiens [11] it was 72%; in data set [12], 92%; in the data set listed under Homo sapiens [13], “Dose-dependent effect”; in [14], “Non-toxic”. The Activity result in the data set filed under Homo sapiens [15] was “Dose-dependent effect”; in data set [16], 83%; in the data set filed under Homo sapiens [17], 29%. Also, the inhibition result in data set [6] and in [18] was “inactive” throughout. Moreover, the outcome in the data set listed under Homo sapiens [9] was Active.

Consider `COC1=C2C[C@@H](C)C[C@H](OC)[C@H](O)[C@@H](C)/C=C(\C)[C@H](OC(N)=O)[C@@H](OC)/C=C\C=C(/C)C(=O)NC(=CC1=O)C2=O` [GELDANAMYCIN], for which the Activity result (with BT-474 [19]; in data set [20]) was “Toxic” in each case.

On to `CCCCCCCCCCCCCC1=C(O)C(=O)C=C(NCCCCCC)C1=O`, for which the Activity was 18% in [3]; 22% in data set [4]; 43% in the data set listed under Homo sapiens [5]; 38% in the data set filed under Homo sapiens [8]; 27% in the data set listed under Homo sapiens [11]; 65% in data set [12]. Besides, the Activity in [16] was determined as 43%; in the data set listed under Homo sapiens [17], 2%. In addition, the outcome in the data set listed under Homo sapiens [21] was Active.

Consider `CCCCCCCCCCCCCC1=C(OC)C(=O)C=C(NCCCCCC)C1=O`, for which the Activity is 20% in data set [3]; 50% in data set [4]; 56% in the data set listed under Homo sapiens [5]; 70% in the data set listed under Homo sapiens [8]; 61% in the data set filed under Homo sapiens [11]; 80% in [12]. The Activity result in the data set listed under Homo sapiens [15] was “Dose-dependent effect”; in data set [16], 66%; in the data set listed under Homo sapiens [17], 14%. In addition, the result in the data set filed under Homo sapiens [21] was Active.
